35 molecules from ChEMBL document CHEMBL3627606, “Development of Novel, CNS Penetrant Positive Allosteric Modulators for the Metabotropic Glutamate Receptor Subtype 1 (mGlu1), Based on an N-(3-Chloro-4-(1,3-dioxoisoindolin-2-yl)phenyl)-3-methylfuran-2-carboxamide Scaffold, That Potentiate Wild Type and Mutant mGlu1 Receptors Found in …” (J Med Chem, 2015) can be followed below.

Each structure is given as a SMILES string.

For data set [1], the target named is T1, Metabotropic glutamate receptor 1 (Homo sapiens, UniProt Q13255). The data set is described as follows: Positive allosteric modulation of human mGlu1 receptor in HEK293 cells assessed as potentiation of glutamate-induced calcium mobiliztion by Fluo-4AM dye based fluorescence analysis. Conditions: read-out: EC50. It is filed as functional, cell-based.
Target sequence in this assay (Q13255 whole entry): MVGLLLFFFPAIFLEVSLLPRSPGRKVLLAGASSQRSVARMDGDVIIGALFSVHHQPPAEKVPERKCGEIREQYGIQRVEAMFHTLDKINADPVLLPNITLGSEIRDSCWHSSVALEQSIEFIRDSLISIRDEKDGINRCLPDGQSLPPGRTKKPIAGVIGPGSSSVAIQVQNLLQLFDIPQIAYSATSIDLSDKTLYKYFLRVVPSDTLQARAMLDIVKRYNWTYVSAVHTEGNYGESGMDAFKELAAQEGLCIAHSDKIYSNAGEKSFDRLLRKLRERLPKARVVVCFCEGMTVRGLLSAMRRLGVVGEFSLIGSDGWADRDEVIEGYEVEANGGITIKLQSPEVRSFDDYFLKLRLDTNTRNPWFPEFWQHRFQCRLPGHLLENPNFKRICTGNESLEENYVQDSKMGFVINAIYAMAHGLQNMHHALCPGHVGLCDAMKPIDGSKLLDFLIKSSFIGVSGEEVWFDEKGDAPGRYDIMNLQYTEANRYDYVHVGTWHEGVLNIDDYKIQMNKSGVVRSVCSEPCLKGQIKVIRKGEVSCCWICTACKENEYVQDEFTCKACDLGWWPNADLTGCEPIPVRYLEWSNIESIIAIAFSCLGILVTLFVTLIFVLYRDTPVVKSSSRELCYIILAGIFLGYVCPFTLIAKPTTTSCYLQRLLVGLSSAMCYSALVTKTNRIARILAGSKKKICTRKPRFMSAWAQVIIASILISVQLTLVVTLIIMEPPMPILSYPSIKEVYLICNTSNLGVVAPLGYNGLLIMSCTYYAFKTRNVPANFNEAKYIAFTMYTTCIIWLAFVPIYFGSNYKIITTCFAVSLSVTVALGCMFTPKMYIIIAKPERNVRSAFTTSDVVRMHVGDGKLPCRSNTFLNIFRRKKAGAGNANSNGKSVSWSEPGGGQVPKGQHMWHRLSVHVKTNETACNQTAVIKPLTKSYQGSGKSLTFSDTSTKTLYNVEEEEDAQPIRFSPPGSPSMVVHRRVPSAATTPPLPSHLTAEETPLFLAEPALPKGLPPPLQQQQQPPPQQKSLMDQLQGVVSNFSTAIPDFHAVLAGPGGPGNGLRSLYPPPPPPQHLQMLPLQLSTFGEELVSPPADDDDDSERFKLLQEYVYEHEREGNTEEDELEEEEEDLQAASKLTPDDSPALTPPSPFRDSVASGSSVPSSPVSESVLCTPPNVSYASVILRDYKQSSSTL
Data set [2] concerns the target T1, Metabotropic glutamate receptor 1. The data set is described as follows: Positive allosteric modulation of human mGlu1 receptor in HEK293 cells assessed as potentiation of glutamate-induced calcium mobiliztion by Fluo-4AM dye based fluorescence analysis relative to glutamate. It is filed as functional, cell-based.
Target sequence in this assay (Q13255 19-1194 limits assumed): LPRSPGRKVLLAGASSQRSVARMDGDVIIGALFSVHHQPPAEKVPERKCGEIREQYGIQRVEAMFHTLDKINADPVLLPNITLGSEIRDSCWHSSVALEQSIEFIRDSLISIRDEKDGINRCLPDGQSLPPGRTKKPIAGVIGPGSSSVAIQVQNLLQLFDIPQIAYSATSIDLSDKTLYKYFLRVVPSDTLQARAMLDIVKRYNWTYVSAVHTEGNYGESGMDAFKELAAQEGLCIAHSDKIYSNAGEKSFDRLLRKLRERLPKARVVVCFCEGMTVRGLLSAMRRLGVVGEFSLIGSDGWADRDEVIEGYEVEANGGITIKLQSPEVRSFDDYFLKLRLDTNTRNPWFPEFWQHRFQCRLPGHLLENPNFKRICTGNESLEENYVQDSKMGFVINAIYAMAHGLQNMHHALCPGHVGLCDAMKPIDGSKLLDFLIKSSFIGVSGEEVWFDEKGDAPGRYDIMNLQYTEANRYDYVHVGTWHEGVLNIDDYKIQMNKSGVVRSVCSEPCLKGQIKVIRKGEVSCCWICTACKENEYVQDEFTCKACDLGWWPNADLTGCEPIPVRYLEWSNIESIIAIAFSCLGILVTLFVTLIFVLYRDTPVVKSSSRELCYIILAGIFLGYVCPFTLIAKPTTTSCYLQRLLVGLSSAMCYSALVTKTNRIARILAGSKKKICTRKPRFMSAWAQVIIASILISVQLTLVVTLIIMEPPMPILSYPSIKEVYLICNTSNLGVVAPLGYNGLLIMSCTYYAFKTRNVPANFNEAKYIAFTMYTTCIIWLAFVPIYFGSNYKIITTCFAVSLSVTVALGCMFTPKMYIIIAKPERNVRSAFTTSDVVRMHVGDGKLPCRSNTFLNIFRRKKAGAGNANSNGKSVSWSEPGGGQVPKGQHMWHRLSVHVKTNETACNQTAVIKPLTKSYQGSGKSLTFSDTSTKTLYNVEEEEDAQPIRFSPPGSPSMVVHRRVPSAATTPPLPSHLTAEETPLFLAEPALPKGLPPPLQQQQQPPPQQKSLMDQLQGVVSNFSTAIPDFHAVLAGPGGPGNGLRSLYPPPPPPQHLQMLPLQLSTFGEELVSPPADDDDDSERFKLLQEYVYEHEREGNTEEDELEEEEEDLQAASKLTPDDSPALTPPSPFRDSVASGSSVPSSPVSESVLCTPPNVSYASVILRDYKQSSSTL
In data set [3] the target is T2, Metabotropic glutamate receptor 4 (Homo sapiens, UniProt Q14833). The data set is described as follows: Positive allosteric modulation of human mGlu4 receptor assessed as potentiation of glutamate-induced calcium mobiliztion by cell based assay. The format is functional.
Data set [4] has as its target T2, Metabotropic glutamate receptor 4. The data set is described as follows: Positive allosteric modulation of human mGlu4 receptor assessed as potentiation of glutamate-induced calcium mobiliztion by cell based assay relative to PHCCC.
For the next data set, the species on record is Homo sapiens. The data set is described as follows: Selectivity index, ratio of EC50 for human mGlu4 receptor to EC50 for human mGlu1 receptor.
The test system of data set [5] is Plasma. The data set can be described thus: Drug level in human plasma treated with N-(3-chloro-4-(5-chloro-1,3-dioxoisoindolin-2-yl)phenyl)-3-methylfuran-2-carboxamide at 10 uM after 4 hrs by mass spectrometry. The format is ADME, cell-free. The gist of the method:
(§1)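 Compound incubated at 10 μM in rat or human plasma at 37 °C. Samples taken at 0 and 4 h were analysed by mass spectrometry for parent and metabolites.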

For data set [6], the system named is Plasma. The data set is described as follows: Drug level in rat plasma treated with N-(3-chloro-4-(5-chloro-1,3-dioxoisoindolin-2-yl)phenyl)-3-methylfuran-2-carboxamide at 10 uM after 4 hrs by mass spectrometry. It is filed as ADME, cell-free. The gist of the method: as §1

T2 sequence (Q14833 whole entry): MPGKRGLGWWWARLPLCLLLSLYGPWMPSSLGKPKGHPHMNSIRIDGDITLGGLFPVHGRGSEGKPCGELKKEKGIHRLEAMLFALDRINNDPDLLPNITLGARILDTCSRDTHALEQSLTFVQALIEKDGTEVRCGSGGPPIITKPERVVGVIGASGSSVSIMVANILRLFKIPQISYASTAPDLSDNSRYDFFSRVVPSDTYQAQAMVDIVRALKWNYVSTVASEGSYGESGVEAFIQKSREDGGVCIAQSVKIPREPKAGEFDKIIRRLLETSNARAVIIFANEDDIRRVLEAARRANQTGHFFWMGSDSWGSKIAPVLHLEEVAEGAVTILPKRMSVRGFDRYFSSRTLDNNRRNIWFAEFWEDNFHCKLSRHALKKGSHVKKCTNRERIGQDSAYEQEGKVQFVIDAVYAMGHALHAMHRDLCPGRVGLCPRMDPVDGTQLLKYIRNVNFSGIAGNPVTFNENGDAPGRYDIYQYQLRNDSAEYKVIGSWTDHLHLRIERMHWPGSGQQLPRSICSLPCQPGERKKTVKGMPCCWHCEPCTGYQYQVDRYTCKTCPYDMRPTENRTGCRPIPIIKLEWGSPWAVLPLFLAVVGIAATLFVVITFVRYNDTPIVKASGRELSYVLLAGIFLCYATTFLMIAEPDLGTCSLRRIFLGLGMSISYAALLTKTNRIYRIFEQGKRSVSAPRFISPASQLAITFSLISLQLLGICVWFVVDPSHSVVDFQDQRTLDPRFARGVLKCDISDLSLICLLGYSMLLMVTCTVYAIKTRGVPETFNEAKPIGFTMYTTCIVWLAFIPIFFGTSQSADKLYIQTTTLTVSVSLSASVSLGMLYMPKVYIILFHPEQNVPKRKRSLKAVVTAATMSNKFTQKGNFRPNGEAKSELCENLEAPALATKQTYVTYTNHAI

`O=C(Nc1ccc(N2C(=O)c3ccccc3C2=O)c(Cl)c1)c1cnc[nH]1`: the EC50 in data set [1] was > 10 µM.
`O=C(Nc1ccc(N2C(=O)c3ccccc3C2=O)c(Cl)c1)c1ccc(-c2ccccc2)o1`: the EC50 in data set [1] is > 10 µM. Also, in data set [2], the %max was determined as 30%.
In the case of `Cc1ccoc1C(=O)Nc1ccc(N2C(=O)c3cccc(C)c3C2=O)c(Cl)c1`, the EC50 in data set [3] (read-out: EC50) worked out at 0.62 µM; in data set [1] it was 0.0243 µM. In addition, the %max was 153% in data set [4] and 86% in data set [2]. In the data set listed under Homo sapiens, the Ratio EC50 is 25.5.
For `O=C(Nc1ccc(N2C(=O)c3ccccc3C2=O)c(Cl)c1)c1ccc(Cl)o1`, in data set [1], the EC50 was > 10 µM. Further, the %max in data set [2] stood at 55%.
Consider `O=C(Nc1ccc(N2C(=O)c3ccccc3C2=O)c(Cl)c1)c1coc2ccccc12`, for which the EC50 in data set [1] was > 10 µM.
In the case of `O=C(Nc1ccc(N2C(=O)c3ccccc3C2=O)c(Cl)c1)c1cccs1`, in data set [1], the EC50 is > 10 µM.
As to `O=C(Nc1ccc(N2C(=O)c3ccccc3C2=O)c(Cl)c1)c1cocn1`, in data set [1], the EC50 was > 10 µM.
Consider `O=C(Nc1ccc(N2C(=O)c3ccccc3C2=O)c(Cl)c1)c1cscn1`, for which the EC50 in data set [1] was 4.47 µM. Further, the %max in data set [2] was 107%.
As for `O=C(Nc1ccc(N2C(=O)c3ccccc3C2=O)c(Cl)c1)c1cc2ccccc2o1`, the EC50 in data set [1] was > 10 µM.
With `O=C(Nc1ccc(N2C(=O)c3ccccc3C2=O)c(Cl)c1)c1cnco1`, the EC50 in data set [1] is > 10 µM.
With `O=C(Nc1ccc(N2C(=O)c3ccccc3C2=O)c(Cl)c1)c1ccc[nH]1`, the EC50 in data set [1] is > 10 µM.
`O=C(Nc1ccc(N2C(=O)c3ccccc3C2=O)c(Cl)c1)c1csnn1`: the EC50 in data set [1] is > 10 µM. Besides, in data set [2], the %max was 39%.
On to `CC(C)(C)c1ccc(C(=O)Nc2ccc(N3C(=O)c4ccccc4C3=O)c(Cl)c2)o1`, for which the EC50 in data set [1] was > 10 µM.
On to `Cc1ccoc1C(=O)Nc1ccc(N2C(=O)c3cccc(Cl)c3C2=O)c(Cl)c1`, for which the EC50 in data set [3] (read-out: EC50) was determined as 1.14 µM; in data set [1], 0.033 µM. Also, the %max was found to be 163% in data set [4] and 91% in data set [2]. Moreover, the Ratio EC50 in the data set listed under Homo sapiens came out at 34.5.
With `Cc1ccoc1C(=O)Nc1ccc(NC(=O)c2cc(Cl)ccc2C(=O)O)c(Cl)c1`, the Drug metabolism result in the data set with Plasma [5] and in the data set on Plasma [6] was “metabolite_detected” each time.
Regarding `Cc1cc(C)c(C(=O)Nc2ccc(N3C(=O)c4ccccc4C3=O)c(Cl)c2)o1`, in data set [1], the EC50 is > 10 µM.
For the molecule `O=C(Nc1ccc(N2C(=O)c3ccccc3C2=O)c(Cl)c1)c1cnn[nH]1`, in data set [1], the EC50 is > 10 µM.
For `O=C(Nc1ccc(N2C(=O)c3ccccc3C2=O)c(Cl)c1)c1cncs1`, in data set [1], the EC50 was > 10 µM.
`O=C(Nc1ccc(N2C(=O)c3ccccc3C2=O)c(Cl)c1)C1CCCO1` (stereo unspecified): in data set [1], the EC50 was > 10 µM.
Regarding `Cc1ccoc1C(=O)Nc1ccc(N2C(=O)c3ccccc3C2=O)c(Cl)c1`, the EC50 in data set [1] turned out to be 0.097 µM. Further, the %max in data set [2] amounted to 118%.
`CN(C)Cc1ccc(C(=O)Nc2ccc(N3C(=O)c4ccccc4C3=O)c(Cl)c2)o1`: the EC50 in data set [1] is > 10 µM.
For the molecule `CCc1ccc(C(=O)Nc2ccc(N3C(=O)c4ccccc4C3=O)c(Cl)c2)o1`, in data set [1], the EC50 is > 10 µM. Moreover, the %max in data set [2] is 30%.
Consider `O=C(Nc1ccc(N2C(=O)c3ccccc3C2=O)c(Cl)c1)c1ccc(Br)o1`, for which the EC50 in data set [1] is > 10 µM. The %max in data set [2] came out at 45%.
Consider `Cc1ccoc1C(=O)Nc1ccc(N)c(Cl)c1`, for which the Drug metabolism entry in the data set with Plasma [5] and with Plasma [6] was “metabolite_detected” each time.
Regarding `O=C(Nc1ccc(N2C(=O)c3ccccc3C2=O)c(Cl)c1)c1ccno1`, in data set [1], the EC50 was > 10 µM.
`O=C(Nc1ccc(N2C(=O)c3ccccc3C2=O)c(Cl)c1)c1occc1-c1ccccc1`: the EC50 in data set [1] is > 10 µM.
As to `O=C(Nc1ccc(N2C(=O)c3ccccc3C2=O)c(Cl)c1)c1ccc(C(F)(F)F)o1`, the EC50 in data set [1] is > 10 µM. In addition, the %max in data set [2] was 43%.
For the molecule `O=C(Nc1ccc(N2C(=O)c3ccccc3C2=O)c(Cl)c1)c1cn[nH]c1`, the EC50 in data set [1] was > 10 µM.
On to `O=C(Nc1ccc(N2C(=O)c3ccccc3C2=O)c(Cl)c1)c1ncco1`, for which the EC50 in data set [1] is > 10 µM.
With `O=C(Nc1ccc(N2C(=O)c3ccccc3C2=O)c(Cl)c1)c1ccco1`, the EC50 in data set [1] is 0.55 µM. In addition, in data set [2], the %max was 76%.
As for `Cc1ccoc1C(=O)Nc1ccc(N2C(=O)c3ccc(F)cc3C2=O)c(Cl)c1`, the EC50 in data set [3] (read-out: EC50) was 0.712 µM; in data set [3] (read-out: pEC50 (converted)) it was 0.724 µM; in data set [1], 0.0241 µM. Moreover, the %max in data set [4] stood at 97%; in data set [2] it was 88%. Further, the Ratio EC50 in the data set listed under Homo sapiens came out at 29.7.
For the molecule `Cc1ccoc1C(=O)Nc1ccc(NC(=O)c2ccc(Cl)cc2C(=O)O)c(Cl)c1`, the Drug metabolism entry in the data set with Plasma [5] and in the data set on Plasma [6] was “metabolite_detected” throughout.
As to `Cc1ccc(C(=O)Nc2ccc(N3C(=O)c4ccccc4C3=O)c(Cl)c2)o1`, the EC50 in data set [1] is > 10 µM. Further, the %max in data set [2] was 60%.
Taken in the same sequence, the figures for `CS(=O)(=O)c1ccc(C(=O)Nc2ccc(N3C(=O)c4ccccc4C3=O)c(Cl)c2)o1` were > 10 µM and 35%.
Consider `Cc1ccc2c(c1)C(=O)N(c1ccc(NC(=O)c3occc3C)cc1Cl)C2=O`, for which the figures for the EC50 in data set [3] (read-out: EC50) and in data set [1] were 0.323 µM and 0.0544 µM, respectively. The figures for the %max in data set [4] and in data set [2] were 69% and 86%, respectively. Also, the Ratio EC50 in the data set filed under Homo sapiens is 5.9.
